Tests used:
HeLa [1] = assay: Antiproliferative activity against human HeLa cells incubated for 72 hrs by MTT assay; assay type: functional, cell-based
Method in brief: (§1)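 Cells seeded at 5000 per well on day 0. Test agents added in five 10-fold dilutions (0.01–100 μM) for a further 72 h, with DMSO ≤0.1% as solvent control. Growth was read by MTT and absorbance converted to percentage growth against untreated cells on the same plate. IC50 came from linear regression on dose–response curves. Quadruplicate points, three independent experiments.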

HepG2 = assay: Antiproliferative activity against human HepG2 cells incubated for 72 hrs by MTT assay; assay type: functional, cell-based; method in brief: as §1
SW-620 = assay: Antiproliferative activity against human SW620 cells incubated for 72 hrs by MTT assay; assay type: functional, cell-based; method in brief: as §1
[2] = Cytotoxicity against human HEL cells assessed as alteration in cell morphology incubated for 3 days by microscopy; assay type: cell-based
Method in brief: (§2)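 MCC is the compound concentration causing a microscopically visible alteration of cell morphology in the cultures used for the antiviral assays.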

HEL = assay: Cytotoxicity against human HEL cells assessed as cell growth reduction incubated for 3 days; assay type: cell-based; settings: 72 h
Method in brief: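 HEL cells were seeded at 5 × 10^3 per well and allowed to proliferate for 24 h before compound-containing medium was added. After 3 days at 37 °C, cells were counted with a Coulter counter. CC50 (50% reduction of proliferation versus untreated controls) was estimated from graphic plots.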

Human betaherpesvirus 5 [3] = assay: Antiviral activity against Human cytomegalovirus Davis expressed in HEL cells assessed as reduction in plaque formation incubated for 7 days by Giemsa stain based microscopy; assay type: functional, organism-based; settings: Human betaherpesvirus 5, Davis, 168 h
Method in brief: (§3)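 Confluent HEL fibroblasts were infected at 100 PFU per well. After 2 h, residual virus was removed and compound-containing medium added, in duplicate. After 7 days at 37 °C, cells were ethanol-fixed, Giemsa-stained and examined microscopically. EC50 was read from graphic plots of % cytopathogenicity versus concentration.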

Human betaherpesvirus 5 [4] = assay: Antiviral activity against Human cytomegalovirus AD169 expressed in HEL cells assessed as reduction in plaque formation incubated for 7 days by Giemsa stain based microscopy; assay type: functional, organism-based; settings: Human betaherpesvirus 5, AD169, HEL, 168 h; method in brief: as §3
[5] = Antiproliferative activity against human CEM/0 cells incubated for 72 hrs by MTT assay; assay type: functional, cell-based, CCRF-CEM; method in brief: as §1
[6] = Antiproliferative activity against human MIAPaCa2 cells incubated for 72 hrs by MTT assay; assay type: functional, cell-based, MIA PaCa-2; method in brief: as §1
[7] = Antiproliferative activity against mouse L1210/0 cells incubated for 72 hrs by MTT assay; assay type: functional, cell-based; method in brief: as §1
CFPAC-1 = assay: Antiproliferative activity against human CFPAC-1 cells incubated for 72 hrs by MTT assay; assay type: functional, cell-based; settings: CFPAC-1, 72 h; method in brief: as §1
[8] = Cytotoxicity against African green monkey Vero cells assessed as alteration in cell morphology by microscopy; assay type: cell-based; settings: chlorocebus sabaeus; method in brief: as §2
Sindbis virus = assay: Antiviral activity against Sindbis virus expressed in African green monkey Vero cells assessed as reduction in cytopathogenicity; assay type: functional, organism-based
Method in brief: (§4)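 Confluent Vero monolayers were inoculated with 100 CCID50 of virus in the presence of 5-fold serial compound dilutions. Cytopathicity was scored once it was complete in untreated infected controls. EC50 is the concentration giving 50% reduction of virus-induced cytopathogenicity.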

Human respirovirus 3 = assay: Antiviral activity against Parainfluenza virus 3 expressed in African green monkey Vero cells assessed as reduction in cytopathogenicity; assay type: functional, organism-based; settings: Human respirovirus 3, Vero; method in brief: as §4
Punta Toro virus = assay: Antiviral activity against Punta Toro virus expressed in African green monkey Vero cells assessed as reduction in cytopathogenicity; assay type: functional, organism-based; method in brief: as §4
[9] = test system: Mammalian orthoreovirus 1; assay: Antiviral activity against Reovirus 1 expressed in African green monkey Vero cells assessed as reduction in cytopathogenicity; assay type: functional, cell-based; settings: Mammalian orthoreovirus 1, Vero; method in brief: as §4
HeLa [10] = assay: Cytotoxicity against human HeLa cells assessed as cell growth reduction incubated for 3 days; assay type: cell-based; settings: 72 h
Coxsackievirus B4 = assay: Antiviral activity against Coxsackievirus B4 expressed in African green monkey Vero cells assessed as reduction in cytopathogenicity; assay type: functional, organism-based; settings: Enterovirus B; method in brief: as §4

Compound O=c1[nH]cc(F)c(=O)[nH]1 [FLUOROURACIL] has an IC50 (HeLa [1]; Homo sapiens, HeLa, 72 h) of 66.5 µM, an IC50 (HepG2; Homo sapiens, HepG2, 72 h) of 55.2 µM and an IC50 (SW-620; Homo sapiens, SW-620, 72 h) of 0.79 µM.

In the case of Nc1nc(O)c2ncn(COC(CO)CO)c2n1 [GANCICLOVIR], the MCC at 72 h [2] is reported as > 350 µM, the CC50 (HEL) is reported as 328 µM and the EC50 (Human betaherpesvirus 5 [3]) is reported as 4.72 µM. It also gave an EC50 (Human betaherpesvirus 5 [4]) of 6.12 µM.

For O=C1O/C(=C\Cn2cnc3cc[nH]c3c2=O)C(OCc2ccccc2)=C1OCc1ccccc1, the IC50 (HeLa [1]; Homo sapiens, HeLa, 72 h) was 27 µM, the IC50 (HepG2; Homo sapiens, HepG2, 72 h) was > 100 µM and the IC50 ([5]; Homo sapiens, CCRF-CEM, 72 h) was 16 µM. For the same compound, the IC50 (SW-620; Homo sapiens, SW-620, 72 h) was > 100 µM, the IC50 ([6]; Homo sapiens, MIA PaCa-2, 72 h) was > 100 µM and the IC50 ([7]; Mus musculus, L1210/0, 72 h) was 28 µM.

For O=C1NC(O)(CCn2cnc3ccn(CCC4(O)NC(=O)C(OCc5ccccc5)=C4OCc4ccccc4)c3c2=O)C(OCc2ccccc2)=C1OCc1ccccc1 (stereo in doubt; 19), the IC50 (HeLa [1]; hela) was 18 µM, the IC50 (HepG2; hepg2) was 52 µM and the IC50 ([5]; ccrf-cem) was 4.9 µM. For the same compound, the IC50 (SW-620; sw-620) was 30.5 µM, the IC50 ([6]; mia paca-2) was 4.4 µM and the IC50 ([7]; l1210/0) was 7.6 µM.

For O=C1O/C(=C\Cn2cnc3ncc(Br)c-3c2)C(OCc2ccccc2)=C1OCc1ccccc1 (mixture of isomers), the IC50 (HeLa [1]; Homo sapiens, HeLa, 72 h) was 17 µM, the IC50 (HepG2; Homo sapiens, HepG2, 72 h) was > 100 µM and the IC50 ([5]; Homo sapiens, CCRF-CEM, 72 h) was 12 µM. The IC50 (CFPAC-1) was > 100 µM, the IC50 (SW-620; Homo sapiens, SW-620, 72 h) was > 100 µM and the IC50 ([6]; Homo sapiens, MIA PaCa-2, 72 h) was > 100 µM. For the same compound, the IC50 ([7]; Mus musculus, L1210/0, 72 h) was 15 µM.

In the case of O=C1O/C(=C\Cn2cc(I)c3c(Cl)ncnc32)C(OCc2ccccc2)=C1OCc1ccccc1 (mixture of isomers), the IC50 (HeLa [1]; Homo sapiens, HeLa, 72 h) is reported as 65 µM, the IC50 (HepG2; Homo sapiens, HepG2, 72 h) is reported as > 100 µM and the IC50 ([5]; Homo sapiens, CCRF-CEM, 72 h) is reported as > 250 µM. The IC50 (SW-620; Homo sapiens, SW-620, 72 h) was > 100 µM, the IC50 ([6]; Homo sapiens, MIA PaCa-2, 72 h) was 33.3 µM and the IC50 ([7]; Mus musculus, L1210/0, 72 h) was 128 µM.

For O=C1O/C(=C\Cn2cnc3c(F)nc(F)c(Cl)c32)C(OCc2ccccc2)=C1OCc1ccccc1, the IC50 (HeLa [1]; Homo sapiens, HeLa, 72 h) was > 100 µM, the IC50 (HepG2; Homo sapiens, HepG2, 72 h) was > 100 µM and the MCC [8] was ≥ 20 µM. The EC50 (Sindbis virus) was > 20 µM, the MCC at 72 h [2] was > 100 µM and the CC50 (HEL) was ≥ 100 µM. For the same compound, the IC50 (SW-620; Homo sapiens, SW-620, 72 h) was 55 µM, the EC50 (Human respirovirus 3) was > 20 µM and the EC50 (Punta Toro virus) was 12 µM. For the same compound, the EC50 [9] was > 20 µM, the EC50 (Human betaherpesvirus 5 [3]) was 44.7 µM and the Activity (HeLa [10]) was “Non-toxic”. For the same compound, the EC50 (Human betaherpesvirus 5 [4]) was 44.7 µM, the EC50 (Coxsackievirus B4) was 14.5 µM and the IC50 ([6]; Homo sapiens, MIA PaCa-2, 72 h) was 78 µM.

For Nc1ccn(C[C@@H](CO)OCP(=O)(O)O)c(=O)n1 [CIDOFOVIR], the MCC at 72 h [2] was > 300 µM, the CC50 (HEL) was 153 µM and the EC50 (Human betaherpesvirus 5 [3]) was 0.51 µM. For the same compound, the EC50 (Human betaherpesvirus 5 [4]) was 0.61 µM.

For O=C1NC(O)(CCn2cnc3ccnc(Cl)c32)C(OCc2ccccc2)=C1OCc1ccccc1 (centres undefined), the IC50 (HeLa [1]; Homo sapiens, HeLa, 72 h) was 21 µM, the IC50 (HepG2; Homo sapiens, HepG2, 72 h) was > 100 µM and the IC50 (SW-620; Homo sapiens, SW-620, 72 h) was > 100 µM. The IC50 ([6]; Homo sapiens, MIA PaCa-2, 72 h) was 60 µM.

With NC(=O)c1ncn([C@@H]2O[C@H](CO)[C@@H](O)[C@H]2O)n1 [RIBAVIRIN] the MCC [8] was > 250 µM, the EC50 (Sindbis virus) was > 250 µM and the EC50 (Human respirovirus 3) was 73.5 µM. For the same compound, the EC50 [9] was > 250 µM and the EC50 (Coxsackievirus B4) was > 250 µM.

In the case of Nc1nc(F)c(Cl)c2c1ncn2CCC1(O)NC(=O)C(OCc2ccccc2)=C1OCc1ccccc1 (centres undefined), the IC50 (HeLa [1]; Homo sapiens, HeLa, 72 h) is reported as 39 µM, the IC50 (HepG2; Homo sapiens, HepG2, 72 h) is reported as > 100 µM and the IC50 (SW-620; Homo sapiens, SW-620, 72 h) is reported as 59 µM. The IC50 ([6]; Homo sapiens, MIA PaCa-2, 72 h) was > 100 µM.
